{"source": "ChEMBL document CHEMBL3243957", "about": "“Synthesis and screening of 8-(4'-thiazolyl)purines” (J Med Chem, 1978)", "key": {"Mus musculus [1]": {"tested_on": "Mus musculus", "assay": "Antitumor activity against mouse S180J cells allografted in CD-1 mouse assessed as tumor regression at 30 mg/kg, ip administered six times in consecutive days starting a day after tumor cell inoculation measured 42 days after start of drug treatment", "assay_type": "functional, organism-based", "design": "dose 30 mg/kg", "summary_of_the_method": "(§1)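 Female CD-1 mice, in groups of six, were inoculated with 7.5 × 10^5 tumor cells. Starting the day after inoculation, the agent was given ip as a carboxymethylcellulose suspension in saline, once daily for six consecutive days, at different dosages.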"}, "Lymphocyte [2]": {"tested_on": "Lymphocyte", "assay": "Immunopotentiation activity in human lymphocytes assessed as increase in cell proliferation at 1 to 100 ug/ml by [3H]thymidine incorporation assay in presence of mitogen phytohemagglutinin", "assay_type": "functional, cell-based", "summary_of_the_method": "(§2)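 Lymphocytes were cultured with compound at 1, 10 and 100 µg/mL, with or without a suboptimal concentration of the lectin mitogen phytohemagglutinin. Proliferation was read as tritiated thymidine incorporation.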"}, "Human alphaherpesvirus 1 [3]": {"tested_on": "Human alphaherpesvirus 1", "assay": "Antiviral activity against HSV-1 infected in african green monkey Vero cells assessed as inhibition of viral replication at 1 ug/ml (reference value: 2.7 x 10^5 PFU/ml)", "assay_type": "functional"}, "Human alphaherpesvirus 1 [4]": {"tested_on": "Human alphaherpesvirus 1", "assay": "Antiviral activity against HSV-1 infected in african green monkey Vero cells assessed as inhibition of viral replication at 10 ug/ml (reference value: 2.7 x 10^5 PFU/ml)", "assay_type": "functional"}, "Lymphocyte [5]": {"tested_on": "Lymphocyte", "assay": "Inhibition of phytohemagglutinin-induced human lymphocytes proliferation at 100 ug/ml by [3H]thymidine incorporation assay", "assay_type": "functional, cell-based", "summary_of_the_method": "as §2"}, "Lymphocyte [6]": {"tested_on": "Lymphocyte", "assay": "Immunopotentiation activity in human lymphocytes assessed as increase in cell proliferation at 1 to 100 ug/ml by [3H]thymidine incorporation assay in absence of mitogen phytohemagglutinin", "assay_type": "functional, cell-based", "summary_of_the_method": "as §2"}, "Mus musculus [7]": {"tested_on": "Mus musculus", "assay": "Antitumor activity against mouse S180J cells allografted in CD-1 mouse assessed as tumor regression at 10 to 100 mg/kg, ip administered six times in consecutive days starting day after tumor cell inoculation measured 42 days after start of drug treatment", "assay_type": "functional, organism-based", "summary_of_the_method": "as §1"}, "Human alphaherpesvirus 1 [8]": {"tested_on": "Human alphaherpesvirus 1", "assay": "Antiviral activity against HSV-1 infected in african green monkey Vero cells assessed as inhibition of viral replication at 100 ug/ml (reference value: 2.7 x 10^5 PFU/ml)", "assay_type": "functional"}, "Mus musculus [9]": {"tested_on": "Mus musculus", "assay": "Antitumor activity against mouse S180J cells allografted in CD-1 mouse assessed as tumor regression at 16 mg/kg, ip administered six times in consecutive days starting a day after tumor cell inoculation measured 42 days after start of drug treatment", "assay_type": "functional, organism-based", "design": "dose 16 mg/kg", "summary_of_the_method": "as §1"}, "Mus musculus [10]": {"tested_on": "Mus musculus", "assay": "Antitumor activity against mouse S180J cells allografted in CD-1 mouse assessed as tumor regression at 1 mg/kg, ip administered six times in consecutive days starting a day after tumor cell inoculation measured 42 days after start of drug treatment", "assay_type": "functional, organism-based", "design": "dose 1 mg/kg", "summary_of_the_method": "as §1"}, "Mus musculus [11]": {"tested_on": "Mus musculus", "assay": "Antitumor activity against mouse S180J cells allografted in ip dosed CD-1 mouse assessed as tumor regression administered six times in consecutive days starting a day after tumor cell inoculation measured 42 days after start of drug treatment", "assay_type": "functional, organism-based", "summary_of_the_method": "as §1"}, "Mus musculus [12]": {"tested_on": "Mus musculus", "assay": "Antitumor activity against mouse S180J cells allografted in CD-1 mouse assessed as tumor regression at 32 mg/kg, ip administered six times in consecutive days starting a day after tumor cell inoculation measured 42 days after start of drug treatment", "assay_type": "functional, organism-based", "design": "dose 32 mg/kg", "summary_of_the_method": "as §1"}, "Mus musculus [13]": {"tested_on": "Mus musculus", "assay": "Antitumor activity against AKR mouse leukemia assessed as increase in survival time at 0.2 to 20 mg/kg, po", "assay_type": "functional, organism-based", "summary_of_the_method": "(§3)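 AKR leukemia-bearing mice were dosed at 0.2, 2.0 and 20 mg/kg, each given by intraperitoneal, oral or subcutaneous routes. The read-out was increase in survival time.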"}, "Mus musculus [14]": {"tested_on": "Mus musculus", "assay": "Antitumor activity against AKR mouse leukemia assessed as increase in survival time at 0.2 to 20 mg/kg, sc", "assay_type": "functional, organism-based", "summary_of_the_method": "as §3"}, "Mus musculus [15]": {"tested_on": "Mus musculus", "assay": "Antitumor activity against AKR mouse leukemia assessed as increase in survival time at 0.2 to 20 mg/kg, ip", "assay_type": "functional, organism-based", "summary_of_the_method": "as §3"}, "Mus musculus [16]": {"tested_on": "Mus musculus", "assay": "Antitumor activity against mouse S180J cells allografted in CD-1 mouse assessed as tumor regression at 4 mg/kg, ip administered six times in consecutive days starting a day after tumor cell inoculation measured 42 days after start of drug treatment", "assay_type": "functional, organism-based", "design": "dose 4 mg/kg", "summary_of_the_method": "as §1"}, "L1210": {"tested_on": "L1210", "assay": "Antitumor activity against mouse L1210 cells allografted in mouse assessed as increase in host survival time at 125 mg/kg administered qd for 6 days relative to control", "assay_type": "functional", "summary_of_the_method": "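L1210 mouse leukemia in mice, dosed daily (qd) over a 1 to 125 mg/kg range. Read-out was survival time of treated versus control mice, given as % T/C. Procedure follows previously described methods.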"}, "Mus musculus [17]": {"tested_on": "Mus musculus", "assay": "Toxicity in mouse L1210 cells allografted mouse up to 500 mg/kg administered qd for 5 days", "assay_type": "organism-based", "design": "dose 500 mg/kg", "settings": "in vivo, 120 h"}, "Human alphaherpesvirus 1 [18]": {"tested_on": "Human alphaherpesvirus 1", "assay": "Antiviral activity against HSV-1 infected in african green monkey Vero cells assessed as inhibition of viral replication at 10 ug/ml (reference value: 1.2 x 10^6 PFU/ml)", "assay_type": "functional"}, "Human alphaherpesvirus 1 [19]": {"tested_on": "Human alphaherpesvirus 1", "assay": "Antiviral activity against HSV-1 infected in african green monkey Vero cells assessed as inhibition of viral replication at 100 ug/ml (reference value: 1.2 x 10^6 PFU/ml)", "assay_type": "functional"}, "Human alphaherpesvirus 1 [20]": {"tested_on": "Human alphaherpesvirus 1", "assay": "Antiviral activity against HSV-1 infected in african green monkey Vero cells assessed as inhibition of viral replication at 1 ug/ml (reference value: 1.2 x 10^6 PFU/ml)", "assay_type": "functional"}, "Mus musculus [21]": {"tested_on": "Mus musculus", "assay": "Antitumor activity against mouse S180J cells allografted in CD-1 mouse assessed as tumor regression at 100 mg/kg, ip administered six times in consecutive days starting a day after tumor cell inoculation measured 42 days after start of drug treatment", "assay_type": "functional, organism-based", "design": "dose 100 mg/kg", "summary_of_the_method": "as §1"}}, "note": "Calls of active or inactive are those of the source. The calls are words filed in the database; no cut-off is given here.", "data": [{"smiles": "Nc1ncnc2[nH]c(-c3cscn3)nc12", "values": [{"measurement": "inhibition", "setting": "Mus musculus [1]", "value": "inactive"}, {"measurement": "Activity", "setting": "Lymphocyte [2]", "value": "inactive"}, {"measurement": "PFU/ml", "setting": "Human alphaherpesvirus 1 [3]", "value": 320000}, {"measurement": "PFU/ml", "setting": "Human alphaherpesvirus 1 [4]", "value": 850000}, {"measurement": "inhibition", "setting": "Lymphocyte [5]", "value": "Active"}, {"measurement": "Activity", "setting": "Lymphocyte [6]", "value": "inactive"}, {"measurement": "inhibition", "setting": "Mus musculus [7]", "value": "inactive"}, {"measurement": "PFU/ml", "setting": "Human alphaherpesvirus 1 [8]", "value": 920000}]}, {"smiles": "Sc1ncnc2[nH]c(-c3cscn3)nc12", "values": [{"measurement": "Activity", "setting": "Lymphocyte [2]", "value": "inactive"}, {"measurement": "inhibition", "setting": "Lymphocyte [5]", "value": "Active"}, {"measurement": "Activity", "setting": "Lymphocyte [6]", "value": "inactive"}, {"measurement": "inhibition", "setting": "Mus musculus [9]", "value": "inactive"}, {"measurement": "inhibition", "setting": "Mus musculus [10]", "value": "inactive"}, {"measurement": "inhibition", "setting": "Mus musculus [11]", "value": "Active"}, {"measurement": "inhibition", "setting": "Mus musculus [12]", "value": "inactive"}, {"measurement": "Activity", "setting": "Mus musculus [13]", "value": "inactive"}, {"measurement": "Activity", "setting": "Mus musculus [14]", "value": "inactive"}, {"measurement": "Activity", "setting": "Mus musculus [15]", "value": "inactive"}, {"measurement": "inhibition", "setting": "Mus musculus [16]", "value": "inactive"}]}, {"smiles": "c1ncc2nc(-c3cscn3)[nH]c2n1", "values": [{"measurement": "Activity", "setting": "Lymphocyte [2]", "value": "inactive"}, {"measurement": "inhibition", "setting": "Lymphocyte [5]", "value": "Active"}, {"measurement": "Activity", "setting": "Lymphocyte [6]", "value": "inactive"}, {"measurement": "inhibition", "setting": "Mus musculus [7]", "value": "inactive"}]}, {"smiles": "ONc1ncnc2[nH]c(-c3cscn3)nc12", "values": [{"measurement": "T/C", "setting": "L1210", "value": 129, "unit": "%"}, {"measurement": "Activity", "setting": "Mus musculus [17]", "value": "Non-toxic"}]}, {"smiles": "Clc1ncnc2[nH]c(-c3cscn3)nc12", "values": [{"measurement": "PFU/ml", "setting": "Human alphaherpesvirus 1 [18]", "value": 2500000}, {"measurement": "Activity", "setting": "Lymphocyte [2]", "value": "inactive"}, {"measurement": "PFU/ml", "setting": "Human alphaherpesvirus 1 [19]", "value": 2200000}, {"measurement": "inhibition", "setting": "Lymphocyte [5]", "value": "Active"}, {"measurement": "Activity", "setting": "Lymphocyte [6]", "value": "inactive"}, {"measurement": "PFU/ml", "setting": "Human alphaherpesvirus 1 [20]", "value": 4000000}]}, {"smiles": "Nc1nc(S)c2nc(-c3cscn3)[nH]c2n1", "values": [{"measurement": "PFU/ml", "setting": "Human alphaherpesvirus 1 [18]", "value": 5300000}, {"measurement": "inhibition", "setting": "Mus musculus [1]", "value": "inactive"}, {"measurement": "inhibition", "setting": "Mus musculus [21]", "value": "inactive"}, {"measurement": "Activity", "setting": "Lymphocyte [2]", "value": "inactive"}, {"measurement": "PFU/ml", "setting": "Human alphaherpesvirus 1 [19]", "value": 820000}, {"measurement": "inhibition", "setting": "Lymphocyte [5]", "value": "Active"}, {"measurement": "Activity", "setting": "Lymphocyte [6]", "value": "inactive"}, {"measurement": "inhibition", "setting": "Mus musculus [11]", "value": "Active"}, {"measurement": "PFU/ml", "setting": "Human alphaherpesvirus 1 [20]", "value": 3500000}]}, {"smiles": "Oc1ncnc2[nH]c(-c3cscn3)nc12", "values": [{"measurement": "Activity", "setting": "Lymphocyte [2]", "value": "inactive"}, {"measurement": "inhibition", "setting": "Lymphocyte [5]", "value": "Active"}, {"measurement": "Activity", "setting": "Lymphocyte [6]", "value": "inactive"}]}]}
